Hits are enriched below; roughly 2.5% of the tested compounds scored in any of these assays.
DENV2 CPE: protects cells from dengue virus 2 cytopathic effect. DENV2-infected cells, cytopathic effect rescue, plate reader. CPE inhibition, % at 9.99 µM. actives 1.7% (n = 350,000). AID 651640; in the data active = CPE inhibition above about 20%, passing the limit was not always enough; inconclusive = no clear call, values can overlap the other calls; tested in BHK-21 cells;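 also: 0% = median of neutral control wells and 100% = median of positive control wells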
PglD inh: inhibitors of Campylobacter jejuni PglD acetyltransferase | purified PglD enzyme, DTNB colorimetric CoA detection | inhibition, % at 12.5 µM | actives 0.098% (n = 360,000); in the data active = inhibition above about 16%, passing the limit was not always enough; inconclusive = no clear call, values can overlap the other calls
E-sel inducer: induces E-selectin expression in human endothelial cells; P16581; HUVEC E-selectin immunofluorescence imaging; normalized: neutral wells 0, TNF-alpha wells 100; activation, % at 7.58 µM; actives 0.37% (n = 260,000);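 active = mean E-selectin-positive cell signal at least 10% of the positive control, reached in at least 60% of replicates, without over 20% cell loss; inconclusive = no rule given, readout overlaps actives, possibly toxicity-flagged; inactive = the rest, including those meeting only one limit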
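Read-out basis: % PE-positive cells; Test system: HUVEC primary endothelial cells; Technique: immunofluorescence imaging; Dosing: single-point compound dose.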
ERAP1 HTS inh: ERAP1 (human) enzyme inhibition; Q9NZ08; recombinant ERAP1, Leu-AMC fluorescence, 60 min; inhibition, % at 10.7 µM; actives 0.15% (n = 340,000); AID 652197;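 active = mean replicate inhibition of at least 30%, or all replicates individually reaching that 30% level; inactive = mean below 30% and not every replicate reaching it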;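 also: 0% = neutral control wells and 100% = L-leucinethiol positive control wells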
SIRT5 block: inhibitors of human sirtuin-5 desuccinylase. Q9NXA8. Purified SirT5, succinyl-peptide AMC, trypsin-coupled fluorescence. inhibition, % at 15 µM. actives 1.1% (n = 330,000); in the data active = inhibition above about 15%; inconclusive = no clear call, values can overlap the other calls
Target sequence (Q9NXA8 whole entry, looked up): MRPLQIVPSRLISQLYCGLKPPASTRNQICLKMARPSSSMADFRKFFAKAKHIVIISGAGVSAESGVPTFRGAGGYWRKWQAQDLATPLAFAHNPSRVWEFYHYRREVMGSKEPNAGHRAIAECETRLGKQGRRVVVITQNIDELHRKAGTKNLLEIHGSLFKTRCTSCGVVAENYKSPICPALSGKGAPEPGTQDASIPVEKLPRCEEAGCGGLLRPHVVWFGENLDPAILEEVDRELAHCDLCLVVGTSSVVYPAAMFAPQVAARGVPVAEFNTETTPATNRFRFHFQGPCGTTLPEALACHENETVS
* = called active by the depositor.

How did CCOC(=O)c1nnn(CC(=O)Nc2ccccc2)c1C(=O)OCC do in these assays?
DENV2 CPE: -2; ERAP1 HTS inh: 43*; SIRT5 block: -6

What do the screens show for `CN(C)S(=O)(=O)c1ccc(C(=O)NCCc2ccco2)cc1`?
DENV2 CPE: 6; PglD inh: 0; ERAP1 HTS inh: 0; SIRT5 block: 0

How did Cn1ccnc1SCC(=O)Nc1cccc(C#N)c1 do in these assays?
DENV2 CPE: 87*; PglD inh: -4; E-sel inducer: 0; ERAP1 HTS inh: 0; SIRT5 block: -3

Results for O=C(Cc1ccccn1)N1CC(=O)N2[C@H](CO)[C@H](c3ccc(C#CC4CC4)cc3)[C@@H]2C1 ?
DENV2 CPE: 40*; E-sel inducer: -1; ERAP1 HTS inh: 2; SIRT5 block: 4

How did Cc1ccccc1S(=O)(=O)N(C)C[C@H]1OCc2ccccc2-c2c(n(C)c3ccccc23)C(=O)N([C@H](C)CO)C[C@H]1C do in these assays?
DENV2 CPE: -5; PglD inh: 0; E-sel inducer: 2; ERAP1 HTS inh: 2; SIRT5 block: 16*

How did Cc1noc(C)c1S(=O)(=O)N(C)C[C@@H]1OCCCC[C@@H](C)Oc2ccc(NC(=O)Nc3ccc(F)cc3)cc2C(=O)N([C@@H](C)CO)C[C@@H]1C do in these assays?
DENV2 CPE: 46*; E-sel inducer: 0; ERAP1 HTS inh: 1; SIRT5 block: 2

How did CC(=O)Nc1ccc(S(=O)(=O)NCCC(=O)OCc2nnc(-c3ccccc3)o2)cc1 do in these assays?
DENV2 CPE: 1; PglD inh: 0; ERAP1 HTS inh: 3; SIRT5 block: 2

Results for O=C1CCN(Cc2ccc(Br)cc2)CCN1CCO ?
DENV2 CPE: 29*; PglD inh: 5; E-sel inducer: 0

What do the screens show for `Cn1c(-c2cc(Cl)ccc2O)nc2c1c(=O)[nH]c(=O)n2Cc1ccccc1`?
DENV2 CPE: -9; ERAP1 HTS inh: -6; SIRT5 block: -3

How did COc1cccc(-c2ccc(C#N)c(SCC(=O)NCCc3ccccc3)n2)c1 do in these assays?
DENV2 CPE: 12; PglD inh: -1; E-sel inducer: -2; ERAP1 HTS inh: 2; SIRT5 block: 2

What do the screens show for `Cc1cccc(Cl)c1NC(=O)NCCCN1CCOCC1`?
DENV2 CPE: -13; E-sel inducer: 0; ERAP1 HTS inh: -1

Results for CCN(CC(=O)Nc1cc(Cl)ccc1C)C(=O)Cc1ccsc1 ?
DENV2 CPE: -2; PglD inh: 5; ERAP1 HTS inh: -2; SIRT5 block: -2

Results for Cc1cc(C(=O)Nc2cccc3c2O[C@H](CN(C)Cc2ccc(Oc4ccccc4)cc2)[C@H](C)CN([C@@H](C)CO)C3=O)n(C)n1 ?
DENV2 CPE: 14; PglD inh: -1; E-sel inducer: -6; ERAP1 HTS inh: -2; SIRT5 block: 3

What do the screens show for `C[C@@H]1CN([C@@H](C)CO)C(=O)c2cccc(NC(=O)c3ccc(-c4nccs4)cc3)c2O[C@@H]1CN(C)S(C)(=O)=O`?
DENV2 CPE: 24*; PglD inh: 2; E-sel inducer: -11; ERAP1 HTS inh: 1; SIRT5 block: -2

What do the screens show for `CCCC(=O)OC[C@H]1CN(C2CCCC2)S(=O)(=O)c2c(F)cccc2O1`?
DENV2 CPE: 49*; E-sel inducer: 0; ERAP1 HTS inh: -5; SIRT5 block: 6

What do the screens show for `O=C(O)C[C@H]1C[C@@H]2c3cc(NC(=O)Cc4ccncc4)ccc3O[C@@H]2[C@H](CO)O1`?
DENV2 CPE: -18; E-sel inducer: 1; ERAP1 HTS inh: -2; SIRT5 block: -4

Results for CC(C)CCN1C(=O)c2cccc3c(N)ccc(c23)C1=O ?
DENV2 CPE: 5; PglD inh: -8; E-sel inducer: 26*; ERAP1 HTS inh: 1; SIRT5 block: 2

Results for COC(=O)[C@@]1(Cc2ccc(F)cc2)[C@H]2c3cc(C(=O)N(C)C)n(Cc4ccc(C)o4)c3C[C@H]2CN1C(=O)c1ccccc1 ?
DENV2 CPE: 2; E-sel inducer: 86*

Results for O=C1CN(S(=O)(=O)Cc2ccccc2)C[C@H]2[C@@H](c3ccc(C#Cc4ccccc4)cc3)[C@H](CO)N12 ?
DENV2 CPE: -3; E-sel inducer: 0; ERAP1 HTS inh: -3; SIRT5 block: 16*

Results for C[C@H]1CN([C@@H](C)CO)S(=O)(=O)c2ccc(-c3ccccc3)cc2O[C@@H]1CN(C)C(=O)C1CC1 ?
E-sel inducer: 0

How did COCCOC(=O)C1=C(C)NC2=C(C(=O)CC(C)(C)C2)C1c1cc2c(cc1Br)OCO2 (stereo not drawn) do in these assays?
PglD inh: -6

How did N/C(=N\OC(=O)Cc1ccccc1)c1ccc(Br)cc1 do in these assays?
DENV2 CPE: 0; E-sel inducer: 0; ERAP1 HTS inh: 2; SIRT5 block: -2

What do the screens show for `CC(C)NC(=O)C1CCCN(S(C)(=O)=O)C1` (stereo not drawn)?
PglD inh: -7

Results for CC1CCN(CCOCCOc2ccc(Br)cc2Cl)CC1 ?
PglD inh: -1; E-sel inducer: 2

What do the screens show for `Cc1cc(C(=O)Nc2cccc3c2O[C@H](CN(C)Cc2ccccc2)[C@H](C)CN([C@@H](C)CO)C3=O)n(C)n1`?
DENV2 CPE: 10; PglD inh: 1; E-sel inducer: 0; ERAP1 HTS inh: 2; SIRT5 block: -4

What do the screens show for `CCCC(=O)OC[C@H]1CN(C2CCCC2)S(=O)(=O)c2c(Oc3ccccc3)cccc2O1`?
DENV2 CPE: -3; E-sel inducer: 8; ERAP1 HTS inh: -7; SIRT5 block: -2

Results for N#C[C@@H]1[C@H](c2ccc(-c3cncnc3)cc2)[C@@H](CO)N1C(=O)CN1CCOCC1 ?
DENV2 CPE: 50*; PglD inh: -1; E-sel inducer: 0; ERAP1 HTS inh: 1; SIRT5 block: 1

Assay outcomes from PubChem.
